In article PMC5892705 (Science signaling, 2017):
Where two headings read alike, the source gives them in different places. Blank lines part the entries; values can stand above or below the compound they belong to.

Experiments:
[1] = system: OT, V1a, V1b, V2 receptors; conditions: cited from earlier work
[2] = system: OT, V1a, V1b, V2 receptors; conditions: cited from earlier work; remark: listed apart in the source
[3] = system: OT, V1a, V1b, V2 receptors; conditions: cited from earlier work; remark: listed apart in the source
[4] = Human serum stability assay; assay type: in vitro ADME
Method in brief: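 Peptides were spiked into human serum. Aliquots were withdrawn at 1, 2, 3, 4, 12, 24 and 48 h and analysed by RP-HPLC and LCMS.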

rat V1aR = conditions: read-out: Ki at rat V1aR; ref Chini et al.([38]); cited from earlier work
human V1aR = conditions: read-out: Ki at human V1aR, cited from earlier work
human V2R = conditions: read-out: Ki at human V2R; ref Chini et al.([38]); cited from earlier work
rat V2R = conditions: read-out: Ki at rat V2R; ref Chini et al.([38]); cited from earlier work
mouse V2R = conditions: read-out: Ki at mouse V2R; ref Chini et al.([38]); cited from earlier work
human OTR = molecular target: T1, human OTR (Homo sapiens, UniProt P30559); conditions: read-out: Ki at human OTR; ref Chini et al.([38]); cited from earlier work
T1 sequence (P30559 1-389): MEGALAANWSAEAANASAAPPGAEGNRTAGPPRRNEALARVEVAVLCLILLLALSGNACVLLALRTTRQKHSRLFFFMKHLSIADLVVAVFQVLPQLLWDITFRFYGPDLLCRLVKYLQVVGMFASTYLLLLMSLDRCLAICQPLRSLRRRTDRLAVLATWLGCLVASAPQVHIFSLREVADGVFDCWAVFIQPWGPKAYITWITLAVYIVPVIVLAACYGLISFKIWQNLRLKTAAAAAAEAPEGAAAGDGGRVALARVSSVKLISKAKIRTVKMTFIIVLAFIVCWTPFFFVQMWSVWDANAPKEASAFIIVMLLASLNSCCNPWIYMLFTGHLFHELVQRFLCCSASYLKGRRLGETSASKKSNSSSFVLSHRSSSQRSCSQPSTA

rat OTR = conditions: read-out: Ki at rat OTR; ref Chini et al.([38]); cited from earlier work
human V1bR = conditions: read-out: Ki at human V1bR; ref Chini et al.([38]); cited from earlier work
rat V1bR = conditions: read-out: Ki at rat V1bR; ref Chini et al.([38]); cited from earlier work
[5] = rat, ref [37], [38], [41], [48], [49], [63], [96]–[99]
[6] = human, ref [37], [38], [41], [48], [49], [63], [96]–[99]
[7] = mouse, ref [37], [38], [41], [48], [49], [63], [96]–[99]

Compound: N=C(N)NCCC[C@H](NC(=O)[C@@H]1CCCN1C(=O)[C@@H]1CSSC[C@H](N)C(=O)N[C@@H](Cc2ccc(O)cc2)C(=O)N[C@@H](Cc2ccccc2)C(=O)N[C@@H](CCC(N)=O)C(=O)N[C@@H](CC(N)=O)C(=O)N1)C(=O)NCC(N)=O [AVP, arginine-vasopressin]
Selectivity [1]: unselective | Selectivity [2]: unselective | Selectivity [3]: unselective

half-life [4]: 12 h
Compound: CC[C@H](C)[C@@H]1NC(=O)[C@H](Cc2ccc(O)cc2)NC(=O)[C@@H](N)CSSC[C@@H](C(=O)N2CCC[C@H]2C(=O)N[C@@H](CC(C)C)C(=O)NCC(N)=O)NC(=O)[C@H](CC(N)=O)NC(=O)[C@H](CCC(N)=O)NC1=O [OT, Oxytocin]

Compound: COc1ccc(S(=O)(=O)N2c3ccc(Cl)cc3[C@](O)(c3ccccc3Cl)[C@@H]2C(=O)N2CCC[C@H]2C(N)=O)cc1OC [SR49049]
Ki (rat V1aR): 2.2 nM

Compound: COc1ccc(S(=O)(=O)N2c3ccc(Cl)cc3[C@](O)(c3ccccc3Cl)[C@@H]2C(=O)N2CCC[C@H]2C(N)=O)cc1OC [SR49059]
Ki (human V1aR; ref Chini et al.([38])): 0.9 nM

Compound: CCOc1ccc2c(c1)C1(CCC(OCCN3CCOCC3)CC1)C(=O)N2S(=O)(=O)c1ccc(C(=O)NC(C)(C)C)cc1OC (stereo not shown) [SR121463]
Ki (human V2R): 4.1 nM | Ki (rat V2R): 1.5 nM | Ki (mouse V2R): 11.2 nM

Compound: CCN(Cc1cccnc1)C(=O)c1ccc(Cl)c(C2(C)C(=O)N(Cc3ccc(OC)cc3OC)c3ccc(Cl)cc32)c1 (stereo not shown) [SSR126768]
Ki (human OTR): 0.9 nM

Compound: Atosiban
Selectivity [1, 5]: unselective | Selectivity [2, 6]: V1a preference | Selectivity [3, 7]: OT selective

Compound: [Hmp1,Phe2,Ile3,Hgn4,Dab8]-VP [F-180]
Selectivity [1, 5]: unselective | Selectivity [2, 6]: V1a preference | Ki (human V1aR; ref Chini et al.([38])): 11.7 nM

Compound: [Phe2,Ile3,Hgn4,Orn(iPr)8]-VP [FE 202158]
Ki (human V1aR; selective agonist, ref [100], [101]): 4.4 nM

Compound: [Thr4,Gly7]-OT [T4G7-OT]
Selectivity [1, 5]: OT selective | Selectivity [2, 6]: OT preference | Selectivity [3, 7]: OT selective | Ki (rat OTR): 1 nM

Compound: d(CH2)5[D-Ile2,Ile4,Tyr9]-AVP
Ki (human V1aR; ref Chini et al.([38])): 3.7 nM

Compound: d(CH2)5[Tyr(Me)2]-AVP
Ki (rat V1aR): 0.7 nM

Compound: dDAVP
Ki (rat V2R): 0.3 nM

Compound: d[Cha4]-AVP
Selectivity [1, 5]: unselective | Selectivity [2, 6]: V1b selective | Ki (human V1bR): 1.2 nM

Compound: d[Leu4, Lys8]-VP
Ki (rat V1bR): 1.2 nM
